The source of these data is publication PMC2669732 (Journal of Medicinal Chemistry, 2009).

pIC50: −log10 of the molar value. Where two headings read alike, the source gives them in different places. Where only a bound is given, the exact number is not on record here.

As a reminder, the Km is the substrate concentration at which the rate is half of its maximum. Usually pIC50 stands for the IC50 on a negative log10 scale, so that one unit is a factor of ten.

In one test the test system is LpxC. The following applies: cited from earlier work.
The target of another test is T1, EcIspF (Escherichia coli, UniProt P62617).
T1 sequence (P62617 1-159): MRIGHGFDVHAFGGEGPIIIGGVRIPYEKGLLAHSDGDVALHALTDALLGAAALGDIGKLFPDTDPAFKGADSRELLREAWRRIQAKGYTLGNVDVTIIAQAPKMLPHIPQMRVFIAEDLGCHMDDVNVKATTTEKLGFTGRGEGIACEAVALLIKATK
Description: SPR binding assay with immobilized EcIspF. The following applies: for fold weaker binding than CMP: SPR KD comparison; for ΔG: ΔG = −RT ln Kd. The essentials: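 E. coli IspF expressed in BL21(DE3), >95% pure, amine-coupled to CM5 chip (diluted to ~100 μg/mL final in 10 mM acetate pH 5.5) to 4500–5500 RU. Ligand series 0.1 μM–10 mM run at 10 °C, 30 μL/min, in 50 mM sodium phosphate pH 7, 2 mM MgCl2, 0.005% P20. Each injection in triplicate with 40 min buffer regeneration. Blank-subtracted steady-state RU fit to 1:1 Langmuir model.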

For the next test, the system named is E. coli LpxC. Conditions: cited from earlier work.
The mark [1] stands for this setting: Δg = ΔG/N, N = number of non-hydrogen atoms, Table 5.

Take `CC(=O)N[C@H]1[C@@H](OP(=O)(O)OP(=O)(O)OC[C@H]2O[C@@H](n3ccc(=O)[nH]c3=O)[C@H](O)[C@@H]2O)O[C@H](CO)[C@@H](O)[C@@H]1O` [UDP-GlcNAc]: the Km in the test on LpxC (substrate of LpxC) is above 20000 µM. Take `Nc1ccn([C@@H]2O[C@H](COP(=O)(O)O)[C@@H](O)[C@@H]2O)c(=O)n1` [AraCMP]: on EcIspF, the “fold weaker binding than CMP” value came out at 20 fold and the ΔG was -9.34 kJ/mol. Besides, at EcIspF (setting [1]), the “ligand efficiency (Δg)” value is −0.44 kJ·mol^−1/non-H atom. Turning to `Nc1nc(=O)n([C@@H]2O[C@H](CO)[C@@H](O)[C@H]2O)cc1F` [FLUC], at EcIspF, the “ligand efficiency (Δg)” value is −0.81 kJ·mol^−1/non-H atom and the ΔG is -14.60 kJ/mol. On EcIspF (setting [1]), the “ligand efficiency (Δg)” value is given as −0.81 kJ·mol^−1/non-H atom.

Turning to UDP-3-acyl-GlcNAc, in the test on LpxC (natural substrate of LpxC), the Km is 2.1 µM.

For the molecule `Nc1ccn([C@@H]2O[C@H](COP(=O)(O)O)[C@@H](O)[C@H]2O)c(=O)n1` [CMP], at EcIspF, the “ligand efficiency (Δg)” value was −0.79 kJ·mol^−1/non-H atom and the ΔG was -16.49 kJ/mol. Further, on EcIspF (setting [1]), the “ligand efficiency (Δg)” value was −0.79 kJ·mol^−1/non-H atom.

`Nc1ccn([C@H]2O[C@@H](CO)[C@H]3OP(=O)(O)O[C@H]32)c(=O)n1` (mixture of isomers) [Compound 6]: the “fold weaker binding than CMP” value at EcIspF is reported as “about 20 fold”. At EcIspF, `Nc1ccn(CC(CO)OCP(=O)(O)O)c(=O)n1.O.O` (stereo in doubt) [CDV, [(2R)-1-(4-amino-2-oxo-pyrimidin-1-yl)-3-hydroxy-propan-2-yl] oxymethylphosphonic acid] displayed a ΔG of -7.57 kJ/mol. Further, the “ligand efficiency (Δg)” value on EcIspF (setting [1]) is recorded as −0.42 kJ·mol^−1/non-H atom. Consider `O=C(O)C1COC(c2ccccc2)=N1` (stereo not shown) [4,5 dihydro-2-phenyloxazole-4-carboxylic acid], for which, in the test with E. coli LpxC, the negative-log IC50 (pIC50) is below 3.40. `N[C@@H](Cc1c[nH]c2ccccc12)C(=O)NO` [Compound 13, 2-amino-N-hydroxy-3-(1H-indol-3-yl)-propionimidic acid]: the “ligand efficiency (Δg)” value at EcIspF and at EcIspF (setting [1]) was −2.04 kJ·mol^−1/non-H atom in each case. For `Nc1ccn([C@@H]2O[C@@H]3COP(=O)(O)O[C@H]3[C@H]2O)c(=O)n1` [Compound 7], the ΔG at EcIspF is -16.44 kJ/mol. Further, at EcIspF (setting [1]), the “ligand efficiency (Δg)” value is −0.82 kJ·mol^−1/non-H atom.
